Data reported in ChEMBL document CHEMBL2176880 (J Med Chem, 2012).
Activity calls are given as the source filed them.

Experiments:
[1] = Tmax in Sprague-Dawley rat at […], iv or 10 mg/kg, po; format: ADME, organism-based; settings: in vivo
Cytochrome P450 2C19 = Cytochrome P450 2C19 (Homo sapiens, UniProt P33261); assay: Inhibition of CYP2C19; format: ADME
[2] = Cmax in dog rat at 1 mg/kg, iv or […], po; format: ADME, organism-based, Canis lupus familiaris; settings: in vivo
[3] = Protein binding in rat plasma; format: ADME, cell-free; settings: read-out: PPB (converted)
[4] = Cmax in Sprague-Dawley rat at […], iv or 10 mg/kg, po; format: ADME, organism-based; settings: in vivo
Rattus norvegicus [5] = assay: Inhibition of REM sleep state in Sprague-Dawley rat sleep-wake EEG paradigm model at 3 mg/kg, po; format: functional, organism-based; set-up: dose 3 mg/kg
Method in brief: (§1)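 Male Sprague−Dawley rats (250−300 g) chronically implanted with EEG, EMG and EOG electrodes; n = 8 per group. A 20 h recording after oral saline was followed by a 20 h recording at the same circadian time after oral vehicle (20% CD + 2H2T) or compound (3 mg/kg), starting at 13:30 in the lights-on period. 2 s epochs scored into sleep−wake stages; REM onset latency and state transitions determined. Wilcoxon−Mann−Whitney tests against vehicle.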

Rattus norvegicus [6] = assay: Inhibition of REM sleep state in Sprague-Dawley rat sleep-wake EEG paradigm model assessed as efficacy free concentration at 3 mg/kg, po; format: functional
[7] = Plasma concentration in Swiss mouse at 10 mg/kg, sc administered as single dose measured 1 hr post dose; format: ADME, organism-based; set-up: dose 10 mg/kg, route subcutaneous
Method in brief: (§2)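 Swiss mice given a single 10 mg/kg sc dose at 1 mg/mL in 20% HP-β-CD + HCl solution, pH 4. Brain and plasma levels taken 1 h post dose. Values are geometric means of at least two runs.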

Rattus norvegicus [8] = assay: Inhibition of REM sleep state in po dosed Sprague-Dawley rat sleep-wake EEG paradigm model; format: functional; settings: read-out: MED
Rattus norvegicus [9] = assay: Effect on sleep-wake stages in Sprague-Dawley rat sleep-wake EEG paradigm model at 3 mg/kg, po; format: ADME, organism-based; set-up: dose 3 mg/kg, route oral; settings: in vivo; method in brief: as §1
[10] = Ratio of drug level in brain to plasma in Swiss mouse at 10 mg/kg, sc administered as single dose measured 1 hr post dose; format: ADME, organism-based; set-up: dose 10 mg/kg, route subcutaneous; settings: read-out: BPR; method in brief: as §2
[11] = Clearance in Sprague-Dawley rat at […], iv; format: ADME, organism-based; set-up: dose 2.5 mg/kg, route intravenous; settings: in vivo
Mus musculus [12] = assay: Antipsychotic activity in subcutaneously dosed NMRI mouse assessed as efficacy free concentration causing reversal of PCP-induced hyperlocomotion; format: functional
[13] = AUC (0 to infinity) in Sprague-Dawley rat at 10 mg/kg, po; format: ADME, organism-based; set-up: time infinity, dose 10 mg/kg, route oral; settings: plasma
MDR1 [14] = assay: Apparent permeability from apical to basolateral side in MDR1 expressing pig LLC-PK1 cells; format: ADME, cell-based, Sus scrofa
Cytochrome P450 1A2 = molecular target: T1, Cytochrome P450 1A2 (Homo sapiens, UniProt P05177); assay: Inhibition of CYP1A2; format: ADME
T1 sequence (P05177 whole entry): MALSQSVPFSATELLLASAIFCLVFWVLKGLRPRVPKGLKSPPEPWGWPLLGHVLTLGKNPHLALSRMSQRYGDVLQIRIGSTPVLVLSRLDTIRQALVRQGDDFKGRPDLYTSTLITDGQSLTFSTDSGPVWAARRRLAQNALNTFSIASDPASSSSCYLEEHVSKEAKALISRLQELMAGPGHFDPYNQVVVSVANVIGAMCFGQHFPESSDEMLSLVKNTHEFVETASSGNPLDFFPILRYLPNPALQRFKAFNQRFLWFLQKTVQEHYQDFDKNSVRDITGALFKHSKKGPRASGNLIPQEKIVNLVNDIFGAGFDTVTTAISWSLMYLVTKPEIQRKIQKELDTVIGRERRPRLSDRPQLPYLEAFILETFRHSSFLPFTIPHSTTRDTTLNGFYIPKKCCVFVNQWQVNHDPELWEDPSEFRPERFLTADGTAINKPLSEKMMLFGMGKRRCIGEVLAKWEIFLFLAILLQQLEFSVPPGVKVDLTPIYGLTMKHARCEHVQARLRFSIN

[15] = Half life in Sprague-Dawley rat at […], iv; format: ADME, organism-based; set-up: dose 2.5 mg/kg, route intravenous; settings: in vivo
Cytochrome P450 2D6 = Cytochrome P450 2D6 (Homo sapiens, UniProt P10635); assay: Inhibition of CYP2D6; format: ADME
Chain of Cytochrome P450 2D6 (P10635 whole entry): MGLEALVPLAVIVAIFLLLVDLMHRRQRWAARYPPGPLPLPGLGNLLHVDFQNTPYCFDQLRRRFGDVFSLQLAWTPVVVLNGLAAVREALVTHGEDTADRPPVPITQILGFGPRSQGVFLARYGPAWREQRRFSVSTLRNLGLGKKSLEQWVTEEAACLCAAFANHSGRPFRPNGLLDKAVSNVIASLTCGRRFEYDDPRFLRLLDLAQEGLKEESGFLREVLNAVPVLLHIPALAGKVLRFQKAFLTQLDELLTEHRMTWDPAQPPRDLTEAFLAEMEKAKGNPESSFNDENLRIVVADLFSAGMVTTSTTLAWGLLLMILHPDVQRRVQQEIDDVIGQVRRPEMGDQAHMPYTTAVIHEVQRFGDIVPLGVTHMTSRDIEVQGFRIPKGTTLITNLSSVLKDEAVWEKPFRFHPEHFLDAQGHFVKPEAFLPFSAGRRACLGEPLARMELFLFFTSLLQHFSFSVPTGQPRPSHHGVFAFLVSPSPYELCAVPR

[16] = Volume of distribution at steady state in Sprague-Dawley rat at […], iv or 10 mg/kg, po; format: ADME, organism-based; settings: in vivo, read-out: Vdss
Mus musculus [17] = assay: Antipsychotic activity in subcutaneously dosed NMRI mouse assessed as reversal of PCP-induced hyperlocomotion; format: functional
Method in brief: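 Nonhabituated mice given vehicle or test compound sc, then immediately challenged with PCP (5.0 mg/kg, sc) or vehicle and placed singly in open fields for 30 min. Distance travelled measured by video tracking. Responder criterion: total distance < 5500 counts.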

Rattus norvegicus [18] = assay: Effect on sleep-wake stages in Sprague-Dawley rat sleep-wake EEG paradigm model assessed as induction of sleep fragmentation at 3 mg/kg, po; format: organism-based; set-up: dose 3 mg/kg, route oral; settings: in vivo; method in brief: as §1
Rattus norvegicus [19] = assay: Prolongation of REM sleep onset latency in Sprague-Dawley rat sleep-wake EEG paradigm model at 3 mg/kg, po; format: functional, organism-based; set-up: dose 3 mg/kg; method in brief: as §1
[20] = Half life in dog rat at 1 mg/kg, iv or […], po; format: ADME, organism-based, Canis lupus familiaris; settings: in vivo
TK6 [21] = assay: Genotoxicity in human TK6 cells in absence of rat liver S9 fraction up to 150 ug/ml; format: toxicity, cell-based
Method in brief: (§3)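 In vitro micronucleus test in human lymphoblastoid TK6 cells, with or without metabolic activation by rat liver S9, tested up to 150 μg/mL.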

Canis familiaris = assay: Cardiotoxicity in anesthetized dog assessed as proarrhythmic potency; format: toxicity, organism-based, Canis lupus familiaris; settings: in vivo
[22] = Cardiotoxicity assessed as proarrhythmic potency in rabbit Purkinje fibers; format: toxicity, tissue-based, Oryctolagus cuniculus, Purkinje fiber
[23] = Dissociation constant, pKa of the compound; format: physicochemical
[24] = Oral bioavailability in Sprague-Dawley rat at 10 mg/kg; format: ADME, organism-based; settings: in vivo
Salmonella typhimurium = assay: Mutagenicity in Salmonella typhimurium TA98 up to […]; format: toxicity, organism-based; settings: salmonella enterica subsp. enterica serovar typhimurium
[25] = Oral bioavailability in dog rat at […]; format: ADME, organism-based, Canis lupus familiaris; settings: in vivo
Cytochrome P450 3A4 = Cytochrome P450 3A4 (Homo sapiens, UniProt P08684); assay: Inhibition of CYP3A4; format: ADME
Chain of Cytochrome P450 3A4 (P08684 whole entry): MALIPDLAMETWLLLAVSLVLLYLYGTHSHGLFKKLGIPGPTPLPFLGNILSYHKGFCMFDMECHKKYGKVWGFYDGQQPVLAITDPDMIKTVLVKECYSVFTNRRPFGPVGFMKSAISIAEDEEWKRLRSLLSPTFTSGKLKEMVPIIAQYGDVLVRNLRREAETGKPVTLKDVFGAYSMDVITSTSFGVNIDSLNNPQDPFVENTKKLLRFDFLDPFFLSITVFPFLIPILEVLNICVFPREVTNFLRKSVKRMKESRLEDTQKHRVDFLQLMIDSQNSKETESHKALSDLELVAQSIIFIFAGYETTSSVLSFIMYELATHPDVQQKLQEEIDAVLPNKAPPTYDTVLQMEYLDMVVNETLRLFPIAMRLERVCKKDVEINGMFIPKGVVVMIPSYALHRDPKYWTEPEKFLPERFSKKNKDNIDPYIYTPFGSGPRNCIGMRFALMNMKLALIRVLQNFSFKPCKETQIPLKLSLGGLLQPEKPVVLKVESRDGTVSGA

[26] = AUC (0 to infinity) in dog rat at 1 mg/kg, iv or […], po; format: ADME, organism-based, Canis lupus familiaris; settings: plasma
TK6 [27] = assay: Genotoxicity in human TK6 cells in presence of rat liver S9 fraction up to 150 ug/ml; format: toxicity, cell-based; method in brief: as §3
[28] = Tmax in dog rat at 1 mg/kg, iv or […], po; format: ADME, organism-based, Canis lupus familiaris; settings: in vivo
[29] = Drug level in Swiss mouse brain at 10 mg/kg, sc administered as single dose measured 1 hr post dose; format: ADME, organism-based; set-up: dose 10 mg/kg, route subcutaneous; settings: read-out: Drug uptake; method in brief: as §2
[30] = Clearance in dog rat at 1 mg/kg, iv or […], po; format: ADME, organism-based, Canis lupus familiaris; settings: in vivo
Cytochrome P450 2C9 = Cytochrome P450 2C9 (Homo sapiens, UniProt P11712); assay: Inhibition of CYP2C9; format: ADME
Chain of Cytochrome P450 2C9 (P11712 whole entry): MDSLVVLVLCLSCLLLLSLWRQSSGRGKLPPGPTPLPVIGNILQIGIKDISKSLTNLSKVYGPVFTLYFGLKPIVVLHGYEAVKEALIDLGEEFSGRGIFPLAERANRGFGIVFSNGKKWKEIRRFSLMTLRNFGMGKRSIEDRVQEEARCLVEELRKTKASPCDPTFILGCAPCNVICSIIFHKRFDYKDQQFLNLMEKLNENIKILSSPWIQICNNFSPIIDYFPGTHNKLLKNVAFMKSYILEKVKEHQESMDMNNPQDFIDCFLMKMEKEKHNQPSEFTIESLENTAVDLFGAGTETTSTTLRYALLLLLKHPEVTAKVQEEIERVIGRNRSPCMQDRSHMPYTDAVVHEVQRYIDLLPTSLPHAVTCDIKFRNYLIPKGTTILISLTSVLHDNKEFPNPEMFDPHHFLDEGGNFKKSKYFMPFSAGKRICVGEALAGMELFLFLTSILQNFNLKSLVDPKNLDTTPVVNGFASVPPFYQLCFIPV

[31] = Drug metabolism in human liver microsomes at 5 uM after 15 mins; format: ADME, Microsome; settings: read-out: Drug metabolism
Method in brief: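 Compound at 5 μM incubated 15 min with human liver microsomes; read-out is % of compound metabolized. Values are the mean of at least two experiments.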

[32] = Lipophilicity, log P of the compound at pH 7; settings: buffer
[33] = Drug metabolism in mouse liver microsomes at 5 uM after 15 mins; format: ADME, Microsome; settings: read-out: Drug metabolism
MDR1 [34] = assay: Apparent permeability from basolateral to apical side in MDR1 expressing pig LLC-PK1 cells; format: ADME, cell-based, Sus scrofa
[35] = Volume of distribution at steady state in dog rat at 1 mg/kg, iv or […], po; format: ADME, organism-based, Canis lupus familiaris; settings: in vivo, read-out: Vdss
[36] = Protein binding in human plasma; format: ADME, cell-free; settings: read-out: PPB (converted)
Cavia porcellus = assay: Cardiotoxicity in anesthetized guinea pig assessed as proarrhythmic potency; format: toxicity, organism-based; settings: in vivo

Chain of Cytochrome P450 2C19 (P33261 whole entry): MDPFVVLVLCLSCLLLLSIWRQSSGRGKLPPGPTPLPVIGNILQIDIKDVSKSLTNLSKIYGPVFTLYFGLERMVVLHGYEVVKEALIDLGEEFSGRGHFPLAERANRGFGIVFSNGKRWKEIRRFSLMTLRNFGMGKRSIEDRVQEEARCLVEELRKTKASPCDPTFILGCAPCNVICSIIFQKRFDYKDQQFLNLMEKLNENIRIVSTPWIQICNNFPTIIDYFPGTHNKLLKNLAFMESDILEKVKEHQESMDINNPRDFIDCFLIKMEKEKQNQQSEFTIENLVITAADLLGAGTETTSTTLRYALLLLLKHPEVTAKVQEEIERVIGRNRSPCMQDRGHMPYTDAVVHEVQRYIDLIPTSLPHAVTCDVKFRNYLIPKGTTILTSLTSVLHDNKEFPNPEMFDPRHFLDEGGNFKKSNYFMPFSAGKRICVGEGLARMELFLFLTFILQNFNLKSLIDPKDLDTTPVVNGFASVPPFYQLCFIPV

For `FC(F)(F)c1c(N2CCC(c3ccccc3)CC2)ccn2c(CC3CC3)nnc12`, which Tmax [1] is on record?
Its Tmax is 30 min.

And the IC50 (Cytochrome P450 2C19)?
Its IC50 is 20 µM.

What about the Cmax [2] of the same molecule?
The Cmax was 218 ng/mL.

And the fraction unbound [3]?
The fraction unbound was 0.0035.

What about the Cmax [4] of the same molecule?
The Cmax was 482 ng/mL.

And the inhibition (Rattus norvegicus [5])?
Its inhibition is “Active”.

What about the INH (Rattus norvegicus [6]) of the same molecule?
Its INH is 0.14 ng/mL.

What about the concentration at 1 h [7] of the same molecule?
Its concentration at 1 h is 671 ng/mL.

What about the minimal effective dose (Rattus norvegicus [8]) of the same molecule?
Its minimal effective dose is 3 mg/kg.

And the Activity (Rattus norvegicus [9])?
Its Activity is “Non-toxic”.

What about the Kp at 1 h [10] of the same molecule?
Its Kp at 1 h is 1.4.

What about the clearance [11] of the same molecule?
The clearance was 35 mL/min/kg.

And the INH (Mus musculus [12])?
The INH was 2.6 ng/mL.

And the AUC(0-inf) [13]?
The AUC(0-inf) was 1800 ng·h/mL.

What about the Papp A→B (MDR1 [14]) of the same molecule?
The Papp A→B was 12 ×10⁻⁶ cm/s.

And the IC50 (Cytochrome P450 1A2)?
The IC50 was > 30 µM.

What about the half-life [15] of the same molecule?
Its half-life is 162 min.

And the IC50 (Cytochrome P450 2D6)?
Its IC50 is > 30 µM.

And the Vd [16]?
The Vd was 1.4 L/kg.

And the Activity (Mus musculus [17])?
The Activity was “Dose-dependent effect”.

What about the ED50 (Mus musculus [17]; sc) of the same molecule?
The ED50 was 5.4 mg/kg.

And the Activity (Rattus norvegicus [18])?
The Activity was “Non-toxic”.

What about the Activity (Rattus norvegicus [19]) of the same molecule?
Its Activity is “Active”.

What about the half-life [20] of the same molecule?
Its half-life is 48 min.

And the Activity (TK6 [21])?
Its Activity is “Non-toxic”.

What about the NOAEL (Canis familiaris) of the same molecule?
Its NOAEL is 6625 ng/mL.

And the NOAEL [22]?
The NOAEL was 0.075 µM.

What about the pKa [23] of the same molecule?
Its pKa is 4.1.

And the bioavailability [24]?
The bioavailability was 36%.

And the Activity (Salmonella typhimurium)?
Its Activity is “Non-toxic”.

What about the bioavailability [25] of the same molecule?
The bioavailability was 18%.

And the IC50 (Cytochrome P450 3A4)?
Its IC50 is > 30 µM.

And the AUC(0-inf) [26]?
Its AUC(0-inf) is 531 ng·h/mL.

What about the Activity (TK6 [27]) of the same molecule?
The Activity was “Non-toxic”.

What about the Tmax [28] of the same molecule?
The Tmax was 30 min.

And the concentration at 1 h [29]?
The concentration at 1 h was 849 ng/mL.

And the clearance [30]?
Its clearance is 29 mL/min/kg.

What about the IC50 (Cytochrome P450 2C9) of the same molecule?
Its IC50 is 11 µM.

And the metabolised at […], 5 µM [31]?
The metabolised at […], 5 µM was 23%.

And the logD [32]?
The logD was 4.4.

And the metabolised at […], 5 µM [33]?
Its metabolised at […], 5 µM is 25%.

What about the Papp B→A (MDR1 [34]) of the same molecule?
The Papp B→A was 6 ×10⁻⁶ cm/s.

And the Vd [35]?
Its Vd is 1.3 L/kg.

What about the fraction unbound [36] of the same molecule?
Its fraction unbound is 0.0018.

And the NOAEL (Cavia porcellus)?
The NOAEL was 9000 ng/mL.
